# Bioassay records from PubChem BioAssay.
# A selection: hits, their analogues and other compounds. The true share with any hit is near 4.2%.
# TMEM16A inh = blocks the mouse calcium-activated chloride channel TMEM16A | HEK293 TMEM16A/YFP iodide influx fluorescence, ionomycin | Q8BHY3 | AID 588511 | normalized B-score (activity score, 25-100; higher = stronger inhibition) at 10 µM | actives 1.2% (n = 310,000);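 active = ratio plate-corrected score three or more library SD toward inhibition, starting fluorescence score within five deviations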;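 also: score derived from kinetic fluorescence span divided by baseline fluorescence per well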
# Lipid droplet = modulators of hepatic lipid droplet formation; actives 0.4% (n = 240,000); AML12 mouse hepatocytes, oleate lipid droplets, BODIPY imaging; inhibition, % at 6.5 µM;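 active = lipid droplet intensity inhibited by at least 50%, with more than 500 cells counted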
#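 Material: mouse AML12 hepatocyte cell line, fixed after treatment; Timing: compound with oleate, overnight; Technique: high-content imaging of BODIPY-stained droplets and DAPI nuclei; Probe or stimulus: oleate, 100 µM final; Dosing: compound at 6.5 µM only.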
# CHOP inh = CHOP inhibition in unfolded protein response; actives 3.8% (n = 220,000); CHO-K1 CHOP-promoter luciferase, tunicamycin-induced, 15-18 h; inhibition, % at 10 µM; AID 2732;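 active = compounds that reduced the stress-induced luciferase reporter signal by more than about 70% of percent inhibition, limit read from the data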;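 also: 0% = tunicamycin plus vehicle and 100% = wells without tunicamycin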
# CHOP UPR activ = apoptotic UPR (CHOP) activation; actives 0.34% (n = 330,000); activation, % at 10 µM; CHO-CHOP luciferase reporter, luminescence; percent of tunicamycin response over DMSO baseline;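 active = at 10 µM dose, activation of 40% or more, normalized to positive control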;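 also: 100% = tunicamycin at 10 µg/mL and 0% = DMSO alone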
#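 System: CHO CHOP reporter cells. Amount: 500 cells per well. Buffer or medium: F12 medium, 10% FBS. Compound dosing: one dose, 10 µM in 0.5% DMSO. Incubation: 6 h compound exposure at 37 °C after overnight seeding. Technique: Steady-Glo luciferase luminescence. Benchmarks: tunicamycin and DMSO controls.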
# TMEM16A act = activators or potentiators of mouse TMEM16A chloride channel; Q8BHY3; actives 0.3% (n = 340,000); B-score at 10 µM; HEK293 TMEM16A/YFP-H148Q/I152L, iodide quench fluorescence; stronger effect = lower value;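 active = fluorescence-ratio B-score plate-corrected deviation score at least 3 library SD below zero, with starting fluorescence score within 5 deviations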;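 also: channel opened by trigger with iodide after compound preincubation; score built on the fluorescence ratio of max minus min over baseline; more negative score means more quench and so TMEM16A activation or potentiation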
# UPR XBP1 act = adaptive UPR (XBP1) activation. actives 0.33% (n = 330,000). CHO-XBP1 luciferase reporter, IRE1-XBP1 UPR activation, luminescence; percent of tunicamycin response, DMSO as zero. activation, % at 20 µM;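 active = versus positive control, 20 µM dose yields 30% or more activation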;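 also: 100% = tunicamycin at 10 µg/mL and 0% = DMSO only wells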
#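 Signal: luciferase luminescence; Assay system: CHO-XBP1 luciferase reporter cells; Amount: one thousand reporter cells per well; Dosing: 20 µM single concentration, DMSO 1%; Benchmarks: high control tunicamycin 10 µg/mL final, low control DMSO vehicle only; Schedule: 6 h compound exposure at 37 °C, 5% CO2; Evaluation: percent activation relative to tunicamycin reference.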
# TMEM16A reconf = TMEM16A (mouse) chloride channel inhibition, re-confirmation. HEK293 TMEM16A/YFP-H148Q, iodide quench fluorescence; ionomycin added to raise cell calcium. inhibition, % at 10 µM. shares compounds with TMEM16A inh. actives 39% (n = 2,300). AID 652189;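 active = mean duplicate percent inhibition, scaled so buffer wells are 0 and the reference blocker 100, over three buffer SD above buffer mean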
# TMEM16A Ca cntr = counter-screen for TMEM16A inhibitors: effect on calcium mobilization; shares compounds with TMEM16A inh; TMEM16A/YFP HEK293, Fluo4 calcium mobilization; calcium response (% of ionomycin), % at 10 µM; actives 2% (n = 2,300);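 active = duplicate-averaged calcium signal over 20% of the ionomycin maximum, relative to buffer baseline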;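 also: each well's signal is peak minus trough fluorescence divided by its pre-addition baseline; 0% = buffer wells and 100% = ionomycin wells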
# YFP-HEK293 quench = acts in parental YFP-HEK293 cells lacking TMEM16A, counter-screen; iodide YFP quench, ionomycin; YFP ratio F(max-min)/F0 at 10 µM; 2,300 tested, under 10 active; shares compounds with TMEM16A inh;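 active = yellow fluorescent protein signal ratio exceeding the buffer control mean by over 5 SD of those controls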;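 also: ratio is mean of duplicate wells from kinetic YFP trace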
# ClC-1 rat inh = selectivity of TMEM16A inhibitors: inhibition of rat ClC-1 chloride channel | 2,300 tested, under 10 active | ratio percent, % at 10 µM | CHO ClC-1-YFP, iodide influx fluorescence quench; iodide control reads 0, buffer control 100 | shares compounds with TMEM16A inh;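 active = duplicate-mean ratio percent above the mean of iodide-only control wells, which defines zero, plus 5 of their SD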;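 also: higher percent means stronger block of ClC-1 iodide influx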
# The depositor's hits bear a star; i = inactive; · = not tested or not shown.
SMILES,TMEM16A inh,Lipid droplet,CHOP inh,CHOP UPR activ,TMEM16A act,UPR XBP1 act,TMEM16A reconf,TMEM16A Ca cntr,YFP-HEK293 quench,ClC-1 rat inh
CCn1c(SCC(=O)N/N=C/c2ccc(C)o2)nnc1-c1ccc(C(C)(C)C)cc1,i,-12,25,-2,i,0,·,·,·,·
CC(C)CC(=O)/C(=C/c1ccc(N(C)C)cc1)n1cncn1,i,2,·,0,i,-1,·,·,·,·
COc1ccc(OCCSc2nc(C)nc3ccccc23)cc1,25*,-2,48,1,i,7,58%*,i,-1.1,-13
CCN(CC)CCCOc1ccc(Cl)c(Cl)c1,100*,-4,14,1,i,-1,i,i,-1.1,-4
CC(=O)Nc1ccc(C(=O)Nc2cccc(S(=O)(=O)N(C)c3ccccc3)c2)cc1,·,·,·,0,i,-2,·,·,·,·
CCS(=O)(=O)c1ccc(O)c(NC(=O)c2cc(OC)c(OC)c(OC)c2)c1,i,·,2,-1,i,0,i,i,-1.1,-6
C=CCn1c(SCC(=O)NCC2CCCO2)nnc1-c1ccncc1 (stereo not given),·,·,·,-1,i,1,·,·,·,·
CC1=C(c2ccc(C)cc2)S(=O)(=O)N(CC(=O)O)C1=O,25*,-1,30,0,i,-2,i,i,-1.1,-14
CN(c1ccc(OCC(=O)Nc2nc3ccccc3s2)cc1)S(=O)(=O)c1ccccc1,i,8,20,-3,i,2,·,·,·,·
Cc1cc(C(=O)COc2cccc(-n3cnnn3)c2)c(C)n1-c1ccccc1,100*,·,15,2,i,3,i,i,-0.95,-3
O=C(CCS(=O)(=O)c1ccccc1)N1CCN(c2cccc(C(F)(F)F)c2)CC1,25*,·,·,2,i,-2,i,i,-1.1,-15
CCCCOc1ccc(Cl)cc1CSc1nnc(CC)n1N,25*,-54,4,0,i,-2,i,i,-0.96,11
COc1ccc(C(=O)/C=C/c2cn(CC(O)CN3CCN(C)CC3)c3ccccc23)cc1OC (stereo not given),i,4,0,2,i,1,i,i,-0.95,0
COc1ccc(OC)c(CCNC(=O)CCc2cn(C)c3ccccc23)c1,i,-14,·,0,i,-8,·,·,·,·
Cc1cc(N2CCN(S(=O)(=O)c3ccc(Cl)c(Cl)c3)CC2)c2ccccc2n1,100*,-30,30,0,i,2,i,i,-0.84,-14
Fc1ccccc1OCCSc1nnnn1-c1ccccc1,i,14,33,0,i,-3,22%*,i,-0.87,2
CN1CCc2c(sc(NC(=O)c3ccc(S(=O)(=O)N4CCc5ccccc54)cc3)c2C(N)=O)C1,i,0,-25,1,·,11,·,·,·,·
CN(C)CCNC(=O)c1c(NC(=O)c2ccccc2)sc2c1CCCC2,i,2,·,0,i,2,·,·,·,·
CC(=O)c1ccc(C(=O)N2CCC(CO)(Cc3cccc(C(F)(F)F)c3)CC2)cc1,100*,-5,11,-1,i,1,i,i,-1.2,-6
COc1cccc(CNC(=O)C(=O)NCC2OCCCN2S(=O)(=O)c2cc(C)ccc2C)c1 (stereo not given),i,8,·,1,i,-5,·,·,·,·
O=C(Nc1ccccc1C(=O)Nc1nnc(C(F)(F)F)s1)c1ccccc1Cl,100*,4,74*,7,i,-1,33%*,i,-1.2,-12
